CHT block = inhibitors of human choline transporter CHT | Q9GZV3 | CHT-expressing cells, membrane potential dye, choline response; active compounds read low | B-score at 10 µM | 310,000 tested, 0.86% active;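 active means B-score over 3 SD under the library average, and starting fluorescence ratio not unusually high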;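 further: choline stimulus applied at its EC90 after an EC20 pre-addition; B-score computed on integrated fluorescence ratio after choline addition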
T cell modulator = T cell immune modulators affecting CD8 T cell-vesicle binding | 2C CD8+ T cell-vesicle binding, flow cytometry; active compounds read low | response (vesicle binding), % at 7 µM | 330,000 tested, 0.068% active | AID 2052;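 active means response, share of CD8 T cells binding vesicles, and their 90th percentile fluorescence all below set limits, cut at about 80% in these data, passing the limit was not always enough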;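 further: values below 100% mean blocked vesicle binding to the CD8+ T cells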
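material = purified 2C TCR transgenic mouse naive CD8+ T cells | controls = Unloaded micro-vesicles (low), QL9 vesicles with 0.7% DMSO (high) | detection = cytometric PE anti-B7-1 and Alexa647 anti-CD8 signals after 1% paraformaldehyde fixation | incubation = binding step 1.5 h, 37 °C, antibody labelling 20 min, ice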
Pemphigus Ab inh = blocks pemphigus antibody binding to human desmoglein-3 | AID 588358 | DSG3-coupled beads, scFv-anti-DSG3-GFP binding, flow cytometry; active compounds read low | 310,000 tested, 0.48% active | binding (percent of control), % at 10 µM;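 active means binding more than 3 SD below its plate's average and above zero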;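 further: hits lower antibody fragment binding to DSG3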
GPR7 antagonist = blocks human GPR7 receptor signaling; P48145; GPR7-expressing cells, fluorescence antagonist assay; inhibition, % at 4.4 µM; 290,000 tested, 1.1% active; AID 1861; in the data active means inhibition above about 16%, passing the limit was not always enough;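 further: cells stimulated with the agonist NPW; 0% = agonist with vehicle and 100% = vehicle without agonist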
Target sequence (P48145 whole entry, looked up): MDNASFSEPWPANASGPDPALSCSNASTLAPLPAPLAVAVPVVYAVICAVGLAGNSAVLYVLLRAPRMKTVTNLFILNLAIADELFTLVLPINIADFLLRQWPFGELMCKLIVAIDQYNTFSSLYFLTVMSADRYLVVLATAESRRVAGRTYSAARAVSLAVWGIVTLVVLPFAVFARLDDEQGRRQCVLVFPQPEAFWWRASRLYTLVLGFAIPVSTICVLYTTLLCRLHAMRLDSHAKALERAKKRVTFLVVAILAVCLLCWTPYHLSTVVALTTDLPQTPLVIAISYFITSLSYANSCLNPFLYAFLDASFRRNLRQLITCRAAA
pCIP destab = lowers stability of the mouse p/CIP coactivator protein | F442A p/CIP-EGFP cells, EGFP fluorescence, 16 h | 290,000 tested, 0.01% active | Q05BA5 | AID 1984 | decrease of EGFP signal, % at 10 µM;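 active means EGFP signal decrease of at least 30% at 10 µM or well 3 SD below plate mean, unless failing retest; inactive means the rest, including hits failing retest or dose response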
CHT PAM = allosteric activators of human choline transporter CHT | Q9GZV3 | CHT-expressing cells, membrane potential dye, choline EC20; active compounds read high; LV-AA mutant CHT in HEK293 cells | B-score at 10 µM | 310,000 tested, 0.49% active | AID 488977;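 active means initial fluorescence not abnormally high and integrated response B-score, plate-corrected, over 3 SD above library mean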
Numbers without * were called inactive; i = inactive; · = no result shown. This is a sample that favours compounds with a hit; in the whole collection about 2.3% have one here.

SMILES | CHT block | T cell modulator | Pemphigus Ab inh | GPR7 antagonist | pCIP destab | CHT PAM
CC1(C)SC[C@H](C(=O)Nc2cccc(Cl)c2)N1C=O | i | 52.1* | 108.5 | -9.3 | -14.4 | i
CC1CCCCC1NC(=O)CN1CCN(Cc2ccccc2Cl)C1=O (centres undefined) | i | 272.8 | · | 1.0 | -5.2 | i
Brc1ccc(-c2cnc3n2CCCC3)cc1 | i | 334.8 | 102.2 | 9.4 | 4.2 | i
COc1cccc(OC)c1OC(=O)c1ccccc1 | · | · | 93.1 | · | · | ·
COc1ccc(N2CCN(S(=O)(=O)c3cccc(C(F)(F)F)c3)CC2)cc1 | i | 274.8 | -25.3* | -9.2 | -2.4 | i
NS(=O)(=O)c1ccc(N/C=C/C(=O)c2ccc(Br)cc2)cc1 | i | 182.3 | 92.6* | -6.2 | -0.1 | i
Cc1ccc2c(c1)CCO[C@@]21O[C@H](CCO)C[C@H](O)[C@H]1O | · | · | 99.0 | · | · | ·
O=C1C=CC(=O)N1c1ccc(OC(F)F)cc1 | i | 514.1 | 61.7* | -1.0 | -2.7 | i
O=C(O)c1ccccc1NS(=O)(=O)c1cccc(C(F)(F)F)c1 | i | 512.5 | 100.3 | 1.5 | -9.4 | i
Cc1ccc2nc(CCc3ccc(N)cc3)[nH]c2c1 | i | 136.2 | 110.8 | 2.1 | -11.3 | i
Cn1c(CNC(=O)CNC(=O)c2ccc(F)cc2)cc(=O)n(C)c1=O | i | 0.0* | 94.6 | -4.7 | -13.0 | i
CCC1(c2ccc(F)cc2)NC(=O)N(CC(=O)N2CCN(S(=O)(=O)c3ccc(C)cc3C)CC2)C1=O (centres undefined) | · | · | 107.6 | · | · | ·
Cc1ccccc1OCC(=O)Nc1ccccc1-c1ccccc1 | i | 227.5 | 8.5* | · | · | i
CCCCCCn1c(=O)n2n(c1=O)[C@@H]1CN(S(=O)(=O)c3ccc(C)cc3)C[C@]1(O)[C@@H](OC(=O)NCc1ccco1)C2 | · | · | 104.1 | · | · | ·
O=C(CN1C(=O)NC2(CCCC2)C1=O)OCc1cc(=O)n2cc(Br)ccc2n1 | i | 85.8 | 64.8* | -7.6 | -11.5 | i
COc1cc(N=c2ssnc2Cl)c(OC)cc1Cl | i | 263.4 | 84.8* | 2.9 | -6.3 | i
COc1cccc(-n2nc(C#N)c(Cl)cc2=O)c1 | · | · | 101.0 | 41.3* | -18.5 | ·
CCOC(=O)c1c(C)oc2ccc(O)c(CN3CCCCC3)c12 | i | 164.6 | 103.0 | 10.0 | -6.1 | i
CNCc1ccccc1Sc1ccc(O)c(O)c1 | i | 641.3 | 56.9* | -11.9 | 3.6 | i
C[C@@H]1CN([C@H](C)CO)C(=O)CCCn2nncc2CO[C@H]1CN(C)Cc1cccc(C(F)(F)F)c1 | · | · | 104.0 | · | · | ·
O=C(c1ccc(F)cc1)N1CCN2C(=O)c3ccccc3C12c1ccc(Cl)cc1 (centres undefined) | i | 549.5 | 100.1 | 16.0* | -3.1 | i
CC(C)Cn1c(N)c(C(=O)COC(=O)C2=COCCO2)c(=O)n(C)c1=O | i | 808.4 | · | 18.5* | · | i
COc1ccc(C(C)(C)C)cc1NC(=O)CSc1ncn[nH]1 | · | · | 102.2 | · | · | ·
CCOC(=O)C1CCCC12Nc1cccc3cccc(c13)N2 (centres undefined) | · | · | 95.1 | · | · | ·
NC(=O)CC(NC(=O)c1ccc(Br)cc1)c1ccc(N2CCN(c3ccccc3)CC2)c([N+](=O)[O-])c1 (centres undefined) | i | 432.5 | 106.6 | 2.9 | -4.7 | i
SMILES | CHT block | T cell modulator | Pemphigus Ab inh | GPR7 antagonist | pCIP destab | CHT PAM
COc1ccc(N2CCN(Cc3nc4scc(-c5ccccc5)c4c(=O)[nH]3)CC2)cc1 | i | 355.4 | 48.5* | -5.5 | -14.8 | i
O=C(NC(=S)NNC(=O)c1cccs1)c1ccccc1 | i | 256.4 | · | -11.0 | -12.2 | i
COc1ccccc1N1CCN(c2cc(=O)n(Cc3ccc(F)cc3)c(=O)[nH]2)CC1 | i | 447.5 | 69.5* | -7.6 | -4.3 | i
O=Cc1c(NC2CCCCC2)c2ccccc2[nH]c1=O | i | 314.4 | 74.3* | -0.6 | 3.0 | i
S=C(Nc1cccnc1)Nc1cccc2cnccc12 | i | 273.5 | 92.6 | -6.3 | 52.4* | i
CC(=O)c1c(C)[nH]c(C(=O)COc2cc(C)ccc2C(C)C)c1C | i | 320.7 | 90.3 | 24.8* | -16.8 | i
CCOC(=O)c1c(CN2CCN(CCO)CC2)n(C)c2cc(Br)c(OC)cc12 | i | 314.6 | 105.7 | -0.9 | 4.8 | 7.72*
O=C(Nc1ccc2c(c1)oc1ccc(S(=O)(=O)N3CCCC3)cc12)C1CC1 | i | 515.7 | 71.0* | -1.2 | -18.0 | i
CC(Sc1nc2ncc(Cl)cc2[nH]1)C(=O)Nc1ccccc1[N+](=O)[O-] (centres undefined) | · | · | 100.5 | · | · | ·
CCOC(=O)c1c(NC(=O)CSc2ncn[nH]2)sc(C(=O)N(C)C)c1C | i | 692.0 | 98.1 | · | · | i
CCN(CC)CCNC(=O)c1ccc2c(c1NCCO)C(=O)c1ccccc1C2=O | i | 200.3 | · | -3.9 | 35.8* | i
CC(=O)N=c1sc(S(N)(=O)=O)nn1C | i | 717.2 | -12.3* | -18.1 | -15.3 | i
CC1=C(C(=O)N(C)C)CC(CC(=O)NC2CCCC2)C(=O)N1CCC1=CCCCC1 (centres undefined) | · | · | 102.7 | · | · | ·
Cc1cc(SCC(=O)Nc2ccc3[nH]c(=O)[nH]c3c2)nc2ccccc12 | · | 174.7 | 75.8* | · | · | ·
CC(=O)c1ccc(NC(=O)C(C)N(C)CC(=O)Nc2ccc(Cl)cc2)cc1 (centres undefined) | i | 263.2 | 108.2 | 14.8 | 1.8 | i
COc1ccc(Cc2nc3ccc(C(=O)NCCc4ncccc4C)cc3o2)cc1OC | · | · | 98.4 | · | · | ·
CC(=O)NCCNC(=O)c1ccc(Sc2ccccc2)c([N+](=O)[O-])c1 | i | 246.2 | 102.8 | -13.8 | -2.6 | i
N#CCc1nc(CSc2nc3ccccc3s2)cs1 | i | 578.5 | 97.9 | 16.2* | -22.8 | i
CC(=O)c1cc2c(cc1NC(=O)CSc1nnc(C3CC3)n1C)OCO2 | · | · | 98.8 | · | · | ·
O=C(c1ccc2c(c1)OCO2)N1CCC(Cc2ccccc2)CC1 | i | 220.1 | 106.0 | 18.8* | 2.7 | i
COC(=O)c1ccc2c(c1)C(C)(C)C(/C=C/c1ccc(O)cc1)=[N+]2C | i | 436.6 | 108.9 | 10.1 | -19.1 | 6.49*
C=CCN1C(=O)c2ccc(C(=O)N(CC(C)C)c3c(N)n(CCCC)c(=O)[nH]c3=O)cc2C1=O | i | 356.9 | 75.6* | · | · | i
O=S(=O)(c1ccc(F)cc1)N1CCN=C1SCc1cccnc1 | i | 238.0 | 90.2 | -3.9 | 0.1 | i
